Test results taken from ChEMBL document CHEMBL2046356, “Synthesis and evaluation of a set of para-substituted 4-phenylpiperidines and 4-phenylpiperazines as monoamine oxidase (MAO) inhibitors” (J Med Chem, 2012).
Calls of active or inactive are those of the source. No cut-off for these calls is given here.

Key:
[1] = target: T1, Amine oxidase [flavin-containing] B (Rattus norvegicus, UniProt P19643); assay: Displacement of [3H]-Ro 16-6491 from MAO-B receptor in rat cerebral cortex; format: tissue-based
T1 sequence (P19643 whole entry): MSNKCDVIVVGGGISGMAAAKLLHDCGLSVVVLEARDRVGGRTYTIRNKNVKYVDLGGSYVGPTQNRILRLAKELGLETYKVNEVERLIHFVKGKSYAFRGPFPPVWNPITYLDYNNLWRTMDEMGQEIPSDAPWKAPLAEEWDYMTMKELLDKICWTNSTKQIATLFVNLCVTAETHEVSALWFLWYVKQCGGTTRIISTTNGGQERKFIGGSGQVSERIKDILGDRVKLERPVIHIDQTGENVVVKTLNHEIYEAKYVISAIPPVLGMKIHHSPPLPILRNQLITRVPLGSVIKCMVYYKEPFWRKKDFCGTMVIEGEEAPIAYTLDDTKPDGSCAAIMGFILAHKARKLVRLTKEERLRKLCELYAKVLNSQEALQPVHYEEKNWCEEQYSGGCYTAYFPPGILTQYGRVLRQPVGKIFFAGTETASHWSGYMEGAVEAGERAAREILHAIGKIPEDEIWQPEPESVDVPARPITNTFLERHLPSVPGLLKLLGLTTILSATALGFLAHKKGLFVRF

Rattus norvegicus [2] = assay: Decrease in DOPAC level in Sprague-Dawley rat striatum at 100 umol/kg, sc measured after 1 hr compound administration; format: functional; parameters: scale not given: the % may be the effect or the level left
Outline: (§1)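 Compounds were given to freely moving rats. Brain tissue was taken post-mortem, and striatal levels of each monoamine and its metabolites were quantified.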

Rattus norvegicus [3] = assay: Increase in 3-MT level in Sprague-Dawley rat striatum at 100 umol/kg, sc measured after 1 hr compound administration; format: functional; outline: as §1
[4] = target: T2, Amine oxidase [flavin-containing] A (Rattus norvegicus, UniProt P21396); assay: Displacement of [3H]-Ro 41-1049 from MAO-A receptor in rat cerebral cortex; format: tissue-based
T2 sequence (P21396 whole entry): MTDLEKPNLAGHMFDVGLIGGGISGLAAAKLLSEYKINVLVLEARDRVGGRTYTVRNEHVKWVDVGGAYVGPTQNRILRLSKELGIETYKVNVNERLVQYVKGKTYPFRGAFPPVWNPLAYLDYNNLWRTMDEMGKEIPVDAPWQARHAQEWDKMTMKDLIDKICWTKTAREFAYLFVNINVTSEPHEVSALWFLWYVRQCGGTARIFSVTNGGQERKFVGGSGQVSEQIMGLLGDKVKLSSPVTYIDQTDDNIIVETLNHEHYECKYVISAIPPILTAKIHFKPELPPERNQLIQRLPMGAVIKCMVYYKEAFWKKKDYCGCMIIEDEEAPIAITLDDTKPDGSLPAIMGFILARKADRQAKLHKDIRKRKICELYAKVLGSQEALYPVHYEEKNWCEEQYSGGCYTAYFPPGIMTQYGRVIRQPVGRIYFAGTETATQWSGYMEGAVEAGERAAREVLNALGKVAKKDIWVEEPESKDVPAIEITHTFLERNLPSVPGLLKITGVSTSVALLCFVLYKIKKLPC

Rattus norvegicus [5] = assay: Decrease in homovanillic acid level in Sprague-Dawley rat brain at 50 umol/kg, sc measured by microdialysis; format: functional, organism-based
Rattus norvegicus [6] = assay: Decrease in DOPAC level in Sprague-Dawley rat brain at 50 umol/kg, sc measured by microdialysis; format: functional, organism-based
Rattus norvegicus [7] = assay: Increase in 3-MT level in Sprague-Dawley rat brain at 50 umol/kg, sc measured by microdialysis; format: functional, organism-based
Rattus norvegicus [8] = assay: Decrease in DOPAC level in Sprague-Dawley rat striatum at 37 umol/kg, sc measured after 1 hr compound administration; format: functional; parameters: scale not given: the % may be the effect or the level left
Outline: (§2)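 Unrestrained rats were dosed, and post-mortem striatal brain tissue was then analysed. Each monoamine and its metabolites (DOPAC, 3-MT) were quantified in the tissue.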

Rattus norvegicus [9] = assay: Increase in 3-MT level in Sprague-Dawley rat striatum at 37 umol/kg, sc measured after 1 hr compound administration; format: functional; outline: as §2
Rattus norvegicus [10] = assay: Decrease in DOPAC level in Sprague-Dawley rat striatum at 53 umol/kg, sc measured after 1 hr compound administration; format: functional; parameters: scale not given: the % may be the effect or the level left; outline: as §1
Rattus norvegicus [11] = assay: Increase in 3-MT level in Sprague-Dawley rat striatum at 53 umol/kg, sc measured after 1 hr compound administration; format: functional; outline: as §1
Rattus norvegicus [12] = assay: Increase in 3-MT level in Sprague-Dawley rat striatum at 5.3 umol/kg, sc measured after 1 hr compound administration; format: functional; outline: as §1
Rattus norvegicus [13] = assay: Decrease in DOPAC level in Sprague-Dawley rat striatum at 5.3 umol/kg, sc measured after 1 hr compound administration; format: functional; parameters: scale not given: the % may be the effect or the level left; outline: as §1

SMILES: CCCN1CCC(c2ccc(C(F)(F)F)cc2)CC1
- Ki [1]: 12.9 µM
- Activity (Rattus norvegicus [2]): 86%
- Activity (Rattus norvegicus [3]): 100%
- Ki [4]: 6.92 µM

SMILES: CCCN1CCN(c2ccc(OS(=O)(=O)C(F)(F)F)cc2)CC1
- Ki [1]: 0.0331 µM
- Activity (Rattus norvegicus [2]): 121%
- Activity (Rattus norvegicus [3]): 120%
- Ki [4]: 17 µM

SMILES: CCCN1CCC(c2ccc(S(C)(=O)=O)cc2)CC1
- Ki [1]: 589 µM
- Activity (Rattus norvegicus [2]): 100%
- Activity (Rattus norvegicus [3]): 100%
- Ki [4]: 589 µM

SMILES: CCCCOc1ccc(C2CCN(CCC)CC2)cc1
- Ki [1]: 1.58 µM
- Activity (Rattus norvegicus [2]): 40%
- Activity (Rattus norvegicus [5]): Active
- Activity (Rattus norvegicus [3]): 150%
- Activity (Rattus norvegicus [6]): Active
- Ki [4]: 0.372 µM
- Activity (Rattus norvegicus [7]): Active

SMILES: CCCN1CCN(c2ccccc2)CC1
- Activity (Rattus norvegicus [2]): 180%
- Activity (Rattus norvegicus [3]): 100%
- Ki [4]: 46.8 µM

SMILES: CCCN1CCN(c2ccc(OC)cc2)CC1
- Ki [1]: 589 µM
- Activity (Rattus norvegicus [2]): 71%
- Activity (Rattus norvegicus [3]): 135%
- Ki [4]: 1.41 µM

SMILES: CCCN1CCC(c2ccc(OC)cc2)CC1
- Ki [1]: 219 µM
- Activity (Rattus norvegicus [2]): 22%
- Activity (Rattus norvegicus [3]): 260%
- Ki [4]: 0.24 µM

SMILES: CCCN1CCC(c2ccc(Cl)cc2)CC1
- Ki [1]: 38 µM
- Activity (Rattus norvegicus [2]): 68%
- Activity (Rattus norvegicus [3]): 130%
- Ki [4]: 1.51 µM

SMILES: CCCN1CCC(c2ccc(N3CCOCC3)cc2)CC1
- Ki [1]: 12.9 µM
- Activity (Rattus norvegicus [2]): 38%
- Activity (Rattus norvegicus [3]): 160%
- Ki [4]: 1.2 µM

SMILES: O=C(NCCN1CCOCC1)c1ccc(Cl)cc1 [MOCLOBEMIDE]
- Ki [1]: > 100 µM
- Activity (Rattus norvegicus [8]): 18%
- Activity (Rattus norvegicus [9]): 400%

SMILES: CCCN1CCC(c2ccccc2)CC1
- Activity (Rattus norvegicus [2]): 130%
- Activity (Rattus norvegicus [3]): 100%
- Ki [4]: 9.77 µM

SMILES: CCCN1CCC(c2ccc(C#N)cc2)CC1
- Ki [1]: 589 µM
- Activity (Rattus norvegicus [2]): 105%
- Activity (Rattus norvegicus [3]): 115%
- Ki [4]: 93.3 µM

SMILES: C#CCN(C)[C@H](C)Cc1ccccc1 [SELEGILINE]
- Activity (Rattus norvegicus [10]): 37%
- Activity (Rattus norvegicus [11]): 145%
- Activity (Rattus norvegicus [12]): 110%
- Activity (Rattus norvegicus [13]): 83%
